Reference: ChEMBL document CHEMBL4840330, “Secoiridoids from Dogwood (Cornus officinalis) Potentiate Progesterone Signaling” (J Nat Prod, 2021)
The source made the active and inactive calls.

Biological target: T1, Progesterone receptor (Homo sapiens) (UniProt P06401)
T1 sequence (whole entry): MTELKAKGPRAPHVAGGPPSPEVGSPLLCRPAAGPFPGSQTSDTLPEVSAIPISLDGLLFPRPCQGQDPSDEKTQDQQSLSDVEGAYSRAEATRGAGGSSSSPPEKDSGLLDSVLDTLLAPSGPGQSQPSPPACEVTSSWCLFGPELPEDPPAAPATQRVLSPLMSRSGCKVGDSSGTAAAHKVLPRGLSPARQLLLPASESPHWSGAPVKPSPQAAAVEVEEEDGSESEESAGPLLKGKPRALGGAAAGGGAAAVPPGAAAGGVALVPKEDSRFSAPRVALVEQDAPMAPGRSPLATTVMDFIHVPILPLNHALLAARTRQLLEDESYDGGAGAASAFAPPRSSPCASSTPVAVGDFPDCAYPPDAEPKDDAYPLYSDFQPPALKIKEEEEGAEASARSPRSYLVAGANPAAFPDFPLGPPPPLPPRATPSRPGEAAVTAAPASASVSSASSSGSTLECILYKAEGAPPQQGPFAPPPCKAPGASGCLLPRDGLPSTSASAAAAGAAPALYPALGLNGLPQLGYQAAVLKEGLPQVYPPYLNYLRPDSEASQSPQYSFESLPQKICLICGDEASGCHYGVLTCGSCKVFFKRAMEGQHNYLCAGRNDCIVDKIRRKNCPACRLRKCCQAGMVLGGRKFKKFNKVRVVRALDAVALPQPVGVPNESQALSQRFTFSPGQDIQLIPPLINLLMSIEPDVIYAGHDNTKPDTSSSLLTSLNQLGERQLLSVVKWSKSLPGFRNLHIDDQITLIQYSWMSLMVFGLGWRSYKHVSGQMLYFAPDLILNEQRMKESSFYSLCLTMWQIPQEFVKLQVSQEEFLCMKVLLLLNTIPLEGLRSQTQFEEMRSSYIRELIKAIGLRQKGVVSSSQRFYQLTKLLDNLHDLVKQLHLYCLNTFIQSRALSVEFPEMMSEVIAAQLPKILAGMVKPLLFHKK
Assay: Potentiation of progesterone receptor B in progesterone-stimulated human Ishikawa cells assessed as induction of PRE/Luc transcriptional activity at 10 uM measured after 24 hrs by luciferase reporter gene assay relative to control
Conditions: not given
How it was run: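 Ishikawa cells stably expressing PR-B co-treated with 1 nM progesterone plus test agent at 10 μM; PRE-luciferase reporter activity compared with 1 nM progesterone alone; n≥3; mean ± SEM, significance by p-value thresholds.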

| Compound | Activity [%] |
| --- | --- |
| COC(=O)C1=CO[C@@H](O[C@@H]2O[C@H](CO)[C@@H](O)[C@H](O)[C@H]2O)[C@@H]2[C@H](C)O[C@H](OC)C[C@H]12 | 29 |
| COC(=O)C1=CO[C@@H](O[C@@H]2O[C@H](CO)[C@@H](O)[C@H](O)[C@H]2O)[C@@H]2[C@H](C)O[C@@H](OC)C[C@H]12 | 18 |

Same assay, conditions: filed as activator

| Compound | Activity [%] |
| --- | --- |
| C=C[C@H]1[C@H](O[C@@H]2O[C@H](CO)[C@@H](O)[C@H](O)[C@H]2O)OC=C(C(=O)O)[C@H]1CCOC(=O)c1cc(O)c(O)c(O)c1 | 42 |
| C=C[C@H]1[C@H](O[C@@H]2O[C@H](CO)[C@@H](O)[C@H](O)[C@H]2O)OC=C(C(=O)OC)[C@H]1CCOC(=O)c1cc(O)c(O)c(O)c1 | 43 |

Biological target: T1, Progesterone receptor (Homo sapiens)
Assay: Induction of progesterone receptor B in human Ishikawa cells assessed as induction of PRE/Luc transcriptional activity at 10 uM measured after 24 hrs by luciferase reporter gene assay
Format: cell-based
Conditions: not given
How it was run: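 Ishikawa cells stably expressing PR-B; test agent alone at 10 μM; PRE-driven luciferase reporter read-out; n≥3; mean ± SEM.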

| Compound | Activity |
| --- | --- |
| COC(=O)C1=CO[C@@H](O[C@@H]2O[C@H](CO)[C@@H](O)[C@H](O)[C@H]2O)[C@@H]2[C@H](C)O[C@H](OC)C[C@H]12 | inactive |
| C=C[C@H]1[C@H](O[C@@H]2O[C@H](CO)[C@@H](O)[C@H](O)[C@H]2O)OC=C(C(=O)O)[C@H]1CCOC(=O)c1cc(O)c(O)c(O)c1 | inactive |
| C=C[C@H]1[C@H](O[C@@H]2O[C@H](CO)[C@@H](O)[C@H](O)[C@H]2O)OC=C2C(=O)OCC[C@H]21 | inactive |
| C=C[C@H]1C(O[C@@H]2O[C@H](CO)[C@@H](O)[C@H](O)[C@H]2O)OC=C(C(=O)O)[C@H]1CC(=O)O (stereo partly specified) | inactive |

Second part, the molecule after the results:

| Activity | Compound |
| --- | --- |
| inactive | COC(=O)C1=CO[C@@H](O[C@@H]2O[C@H](CO)[C@@H](O)[C@H](O)[C@H]2O)[C@@H]2[C@H](C)O[C@@H](OC)C[C@H]12 |
| inactive | C=C[C@H]1C(O[C@@H]2O[C@H](CO)[C@@H](O)[C@H](O)[C@H]2O)OC=C(C(=O)OC)[C@H]1CC(=O)O (stereo partly specified) |
| inactive | C=C[C@H]1[C@H](O[C@@H]2O[C@H](CO)[C@@H](O)[C@H](O)[C@H]2O)OC=C(C(=O)OC)[C@H]1CCOC(=O)c1cc(O)c(O)c(O)c1 |
